Results reported in article PMC2532710 (Nucleic Acids Research, 2008).

How the values were obtained:
[1] = system: replication fork substrate; assay: 2-AP fluorescence quenching, replication fork; type: binding
Outline: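 Substrates were annealed from oligos (boiled 5 min, slow-cooled), gel-purified on native 12% PAGE and quantified spectrophotometrically. After ≥10 min equilibration, emission was read at 330–430 nm (excitation 315 nm). Adenine-substituted spectra were subtracted, and fold decrease at 370 nm was taken versus no peptide.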

[2] = system: RecG binding to HJ substrate; assay: RecG/; design: species or system Escherichia coli

mechanism of inhibition of RecG [2]: competitive mechanism
inhibition of RecG binding to HJ ([2]; 0.02 μM RecG, 0.025 μM peptide dimer, 2 nM HJ): strongly inhibited
inhibition of RecG binding to HJ ([2]; 0.02 μM RecG, 0.1 μM peptide, 2 nM HJ): almost completely inhibited
inhibition of RecG binding to HJ ([2]; 0.2 μM RecG, 0.025 μM peptide): only weak inhibition
Substance: (WRWYCR)2 (disulfide)
fold decrease in 2-AP fluorescence at 370 nm ([1]; Fork-1AP1 (central base), 0.05 μM dimer, 0.25:1): 1.0 fold
fold decrease in 2-AP fluorescence at 370 nm ([1]; Fork-1AP1 (central base), 0.2 μM dimer, 1:1): 1.0 fold
fold decrease in 2-AP fluorescence at 370 nm ([1]; Fork-1AP1 (central base), 0.8 μM dimer, 4:1): 1.2 fold
fold decrease in 2-AP fluorescence at 370 nm ([1]; Fork-3AP2, 0.2 μM dimer, 1:1): 1.0 fold
fold decrease in 2-AP fluorescence at 370 nm ([1]; Fork-3AP2, 1.6 μM dimer, 8:1): 1.2 fold
fold decrease in 2-AP fluorescence at 370 nm ([1]; Fork-4AP1 (central base), 0.05 μM dimer, 0.25:1): 1.0 fold
fold decrease in 2-AP fluorescence at 370 nm ([1]; Fork-4AP1 (central base), 1.6 μM dimer, 8:1): 1.7 fold
fold decrease in 2-AP fluorescence at 370 nm ([1]; Fork-4AP2 (central base), 0.05 μM dimer, 0.25:1): 1.0 fold
fold decrease in 2-AP fluorescence at 370 nm ([1]; Fork-4AP2 (central base), 0.2 μM dimer, 1:1): 1.0 fold
fold decrease in 2-AP fluorescence at 370 nm ([1]; Fork-4AP3, 0.05 μM dimer, 0.25:1): 1.0 fold
fold decrease in 2-AP fluorescence at 370 nm ([1]; Fork-4AP3, 0.2 μM dimer, 1:1): 1.0 fold
fold decrease in 2-AP fluorescence at 370 nm ([1]; Fork-4AP3, 0.8 μM dimer, 4:1): 1.2 fold
fold decrease in 2-AP fluorescence at 370 nm ([1]; Fork-4AP4, 0.05 μM dimer, 0.25:1): 1.0 fold
fold decrease in 2-AP fluorescence at 370 nm ([1]; Fork-4AP4, 0.2 μM dimer, 1:1): 1.0 fold
fold decrease in 2-AP fluorescence at 370 nm ([1]; Fork-4AP4, 0.8 μM dimer, 4:1): 1.0 fold
fold decrease in 2-AP fluorescence at 370 nm ([1]; Fork-4AP4, 1.6 μM dimer, 8:1): 1.2 fold
inhibition of RecG–DNA complexes, order of addition ([2]; data not shown, Saha and Segall, unpublished data): occurs whether the peptide is added to DNA 10 min before or after RecG
